Ki, Efficacy and EC50 data for 31 molecules are collected here from ChEMBL document CHEMBL1141037, “Synthesis and in vitro pharmacological studies of C(4) modified salvinorin A analogues” (Bioorg Med Chem Lett, 2005).

Each structure is given as a SMILES string.

The target of test [1] is T1, Kappa-type opioid receptor (Homo sapiens, UniProt P41145). As to the kind of experiment: Binding affinity for […] [3H]diprenorphine against human Opioid receptor kappa expressed in chinese hamster ovary cells (CHO cells). Format: cell-based. Put shortly:
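Competitive displacement of [3H]diprenorphine binding to membranes from CHO cells stably transfected with human KOR; compounds were first screened at a single concentration.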

For test [2], the target named is T1, Kappa-type opioid receptor. Put plainly: Percent maximal response in enhanced [35S]GTP-gamma-S, binding to human Opioid receptor kappa expressed in CHO cells relative to U50,488H. Format: functional, cell-based. Put shortly: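 Agonist stimulation of [35S]GTPγS binding to membranes of CHO-hKOR cells; efficacy is maximal response expressed as % of that of U50,488H; means of at least three independent experiments run in duplicate.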
On the technique in general: GTPγS is a poorly hydrolysed GTP analogue; its binding reports G protein activation.

The target in test [3] is T1, Kappa-type opioid receptor. Put plainly: Concentration required to enhance [35S]GTP-gamma-S, binding to human Opioid receptor kappa expressed in CHO cells. The test is classed as functional, cell-based. In a few lines: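 [35S]GTPγS binding to membranes of CHO cells stably expressing human KOR; EC50 for agonist-stimulated enhancement of binding; means of at least three independent experiments run in duplicate.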

T1 sequence (P41145 whole entry): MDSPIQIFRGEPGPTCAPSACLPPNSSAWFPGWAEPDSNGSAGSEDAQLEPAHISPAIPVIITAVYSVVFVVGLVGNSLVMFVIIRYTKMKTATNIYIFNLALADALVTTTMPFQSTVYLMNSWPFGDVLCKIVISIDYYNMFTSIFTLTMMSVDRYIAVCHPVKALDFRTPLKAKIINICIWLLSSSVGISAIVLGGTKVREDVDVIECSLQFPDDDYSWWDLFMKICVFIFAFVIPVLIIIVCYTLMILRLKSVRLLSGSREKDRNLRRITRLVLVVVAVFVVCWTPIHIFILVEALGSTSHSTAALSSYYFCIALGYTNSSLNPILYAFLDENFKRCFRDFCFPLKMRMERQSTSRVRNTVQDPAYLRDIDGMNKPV

The Ki is a dissociation constant, usually derived from enzyme kinetics or from competition with a known ligand. The low end stands for a stronger hold on the target, the high end for a looser hold on the target. In the case of `CC(=O)O[C@H]1C[C@@H](C(=O)NCCC#N)[C@]2(C)CC[C@H]3C(=O)O[C@H](c4ccoc4)C[C@]3(C)[C@H]2C1=O`, the Ki in test [1] was above 1000 nM. In test [1], `CCCCCCCCOC(=O)[C@@H]1C[C@H](OC(C)=O)C(=O)[C@H]2[C@@]1(C)CC[C@H]1C(=O)O[C@H](c3ccoc3)C[C@]21C` came in with a Ki above 1000 nM.

`C#CCCCOC(=O)[C@@H]1C[C@H](OC(C)=O)C(=O)[C@@H]2[C@@]3(C)C[C@@H](c4ccoc4)OC(=O)[C@H]3CC[C@]21C` had a Ki in test [1] above 1000 nM. The same measure, in the same setting: next, `CC(=O)O[C@H]1C[C@@H](C(=O)NN2CCC(C)CC2)[C@]2(C)CC[C@H]3C(=O)O[C@H](c4ccoc4)C[C@]3(C)[C@H]2C1=O`: above 1000 nM. One may read the EC50 as the midpoint of the concentration-response curve. As to `C#CCCCOC(=O)[C@@H]1C[C@H](OC(C)=O)C(=O)[C@H]2[C@@]1(C)CC[C@H]1C(=O)O[C@H](c3ccoc3)C[C@]21C`, the Efficacy in test [2] was 104%. Also, the EC50 in test [3] was determined as 224 nM. The molecule also gave a Ki in test [1] of 201 nM. Regarding `CC(=O)O[C@H]1C[C@@H](C(=O)NCCc2ccccc2)[C@]2(C)CC[C@H]3C(=O)O[C@H](c4ccoc4)C[C@]3(C)[C@H]2C1=O`, in test [1], the Ki is above 1000 nM. Still for that read-out and setting: next, `CCCCOC(=O)[C@@H]1C[C@H](OC(C)=O)C(=O)[C@H]2[C@@]1(C)CC[C@H]1C(=O)O[C@H](c3ccoc3)C[C@]21C`: above 1000 nM; `CC(=O)O[C@H]1C[C@@H](C(=O)NC2CC2)[C@]2(C)CC[C@H]3C(=O)O[C@H](c4ccoc4)C[C@]3(C)[C@H]2C1=O`: above 1000 nM.

For `COCOC(=O)[C@@H]1C[C@H](OC(C)=O)C(=O)[C@@H]2[C@@]3(C)C[C@@H](c4ccoc4)OC(=O)[C@H]3CC[C@]21C`, the Efficacy in test [2] is 102%. For the same molecule, the EC50 in test [3] amounted to 191 nM. In addition, the Ki in test [1] worked out at 110 nM. Take `CC(=O)O[C@H]1C[C@@H](C(=O)NN2CCOCC2)[C@]2(C)CC[C@H]3C(=O)O[C@H](c4ccoc4)C[C@]3(C)[C@H]2C1=O`: in test [1], the inhibition constant Ki was above 1000 nM.

In the case of `COCOC(=O)[C@@H]1C[C@H](OC(C)=O)C(=O)[C@H]2[C@@]1(C)CC[C@H]1C(=O)O[C@H](c3ccoc3)C[C@]21C`, in test [2], the Efficacy turned out to be 105%. The concentration for a half-maximal effect (EC50) in test [3] amounted to 58.2 nM. In test [1], this molecule gave a Ki of 99.6 nM.

On to `CC(=O)O[C@H]1C[C@@H](C(=O)NC(C)C(=O)OCc2ccccc2)[C@]2(C)CC[C@H]3C(=O)O[C@H](c4ccoc4)C[C@]3(C)[C@H]2C1=O` (some centres undefined), for which the Efficacy in test [2] was found to be 95%. Further, the EC50 in test [3] worked out at 46.7 nM. This molecule also registered a Ki in test [1] of 26.9 nM. `CC(=O)O[C@H]1C[C@@H](C(=O)OCc2ccccc2)[C@]2(C)CC[C@H]3C(=O)O[C@H](c4ccoc4)C[C@]3(C)[C@H]2C1=O` displayed a Ki in test [1] above 1000 nM. In the case of `CCOC(=O)[C@@H]1C[C@H](OC(C)=O)C(=O)[C@H]2[C@@]1(C)CC[C@H]1C(=O)O[C@H](c3ccoc3)C[C@]21C`, the Efficacy in test [2] is 110%. Also, the EC50 in test [3] amounted to 94.4 nM. Besides, in test [1], the Ki worked out at 28.5 nM. `CCCCCOC(=O)[C@@H]1C[C@H](OC(C)=O)C(=O)[C@H]2[C@@]1(C)CC[C@H]1C(=O)O[C@H](c3ccoc3)C[C@]21C` gave a Ki in test [1] above 1000 nM. `C#CCCOC(=O)[C@@H]1C[C@H](OC(C)=O)C(=O)[C@H]2[C@@]1(C)CC[C@H]1C(=O)O[C@H](c3ccoc3)C[C@]21C` registered a Ki in test [1] above 1000 nM.

Take `CC(=O)O[C@H]1C[C@@H](C(=O)NC(CO)C(=O)OCc2ccccc2)[C@]2(C)CC[C@H]3C(=O)O[C@H](c4ccoc4)C[C@]3(C)[C@H]2C1=O` (some centres undefined): in test [1], the inhibitory constant (Ki) was above 1000 nM. `CC(=O)O[C@H]1C[C@@H](C(=O)NCC(=O)OCc2ccccc2)[C@]2(C)CC[C@H]3C(=O)O[C@H](c4ccoc4)C[C@]3(C)[C@H]2C1=O`: the Efficacy in test [2] was 105%. Besides, the EC50 in test [3] is 227 nM. For the same molecule, the Ki in test [1] turned out to be 470 nM. In turn, `CC(=O)O[C@H]1C[C@@H](C(=O)O)[C@]2(C)CC[C@H]3C(=O)O[C@H](c4ccoc4)C[C@]3(C)[C@H]2C1=O` showed a Ki in test [1] above 1000 nM. Molecule `CC(=O)O[C@H]1C[C@@H](C(=O)NCCO)[C@]2(C)CC[C@H]3C(=O)O[C@H](c4ccoc4)C[C@]3(C)[C@H]2C1=O` showed a Ki in test [1] above 1000 nM. Still for that read-out and setting: next, `CC(=O)O[C@H]1C[C@@H](C(=O)NCC(=O)OCc2ccccc2)[C@]2(C)CC[C@@H]3C(=O)O[C@H](c4ccoc4)C[C@]3(C)[C@H]2C1=O`: above 1000 nM; `CC(=O)O[C@H]1C[C@@H](C(=O)NC(Cc2c[nH]cn2)C(=O)OCc2ccccc2)[C@]2(C)CC[C@H]3C(=O)O[C@H](c4ccoc4)C[C@]3(C)[C@H]2C1=O` (some centres undefined): above 1000 nM.

`CC(=O)O[C@H]1C[C@@H](C(=O)N2CCCC2C(=O)OCc2ccccc2)[C@]2(C)CC[C@H]3C(=O)O[C@H](c4ccoc4)C[C@]3(C)[C@H]2C1=O` (some centres undefined): in test [2], the Efficacy was 100%. The EC50 in test [3] was determined as 348 nM. The molecule further displayed an inhibition constant (Ki) in test [1] of 210 nM. In the case of `CC(=O)O[C@H]1C[C@@H](C(=O)NC(C)C(=O)OCc2ccccc2)[C@]2(C)CC[C@@H]3C(=O)O[C@H](c4ccoc4)C[C@]3(C)[C@H]2C1=O` (some centres undefined), in test [1], the Ki is above 1000 nM. Still for that read-out and setting: next, `CC(=O)O[C@H]1C[C@@H](C(=O)NCc2ccccc2)[C@]2(C)CC[C@H]3C(=O)O[C@H](c4ccoc4)C[C@]3(C)[C@H]2C1=O`: above 1000 nM. On the same count and under the same terms, next, `C=CCOC(=O)[C@@H]1C[C@H](OC(C)=O)C(=O)[C@H]2[C@@]1(C)CC[C@H]1C(=O)O[C@H](c3ccoc3)C[C@]21C`: above 1000 nM; `CC(=O)O[C@H]1C[C@@H](C(=O)N2CCCC2C(=O)OCc2ccccc2)[C@]2(C)CC[C@@H]3C(=O)O[C@H](c4ccoc4)C[C@]3(C)[C@H]2C1=O` (some centres undefined): above 1000 nM.

For `CC(=O)O[C@H]1C[C@@H](C(=O)O)[C@]2(C)CC[C@@H]3C(=O)O[C@H](c4ccoc4)C[C@]3(C)[C@H]2C1=O`, in test [2], the Efficacy was determined as 94%. The EC50 in test [3] was found to be 74.1 nM. In test [1], this molecule displayed a Ki of 48.6 nM. In test [1], `CCCOC(=O)[C@@H]1C[C@H](OC(C)=O)C(=O)[C@H]2[C@@]1(C)CC[C@H]1C(=O)O[C@H](c3ccoc3)C[C@]21C` returned a Ki above 1000 nM. For the molecule `CC(=O)O[C@H]1C[C@@H](C(=O)NC2CC2)[C@]2(C)CC[C@@H]3C(=O)O[C@H](c4ccoc4)C[C@]3(C)[C@H]2C1=O`, the Efficacy in test [2] came out at 95%. Also, the EC50 in test [3] worked out at 840 nM. In addition, the affinity in test [1], expressed as Ki, was 475 nM. `CCOC(=O)[C@@H]1C[C@H](OC(C)=O)C(=O)[C@@H]2[C@@]3(C)C[C@@H](c4ccoc4)OC(=O)[C@H]3CC[C@]21C`: in test [1], the Ki is above 1000 nM.
